The series is described as follows: Clearance in human liver microsomes assessed per mg of protein by LC/MS analysis. The class given is ADME, Microsome. A digest of the protocol:
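Human liver microsomes at 0.5 mg/mL protein. Reaction started with NADPH, run at 37 °C without shaking. Aliquots taken at 0.1, 10, 20 and 30 min for LC/MS analysis. Clearance expressed in µL/min/mg.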
On the technique in general: Liver microsomes are vesicles of endoplasmic reticulum, rich in cytochrome P450 enzymes.

In general, microsomal CLint refers to the rate of metabolic loss divided by the concentration. For the compound `Fc1cc(N2CCNCC2Cc2ccccc2)cc2cc[nH]c12` (stereo not drawn), the microsomal CLint came out at 16.8 µL/min/mg. `c1ccc(CC2CNCCN2c2ccc3[nH]ncc3c2)cc1` (stereo not drawn): the microsomal CLint was determined as 3.8 µL/min/mg. The result for `c1ccc(CC2CNCCN2c2ccc3[nH]ccc3c2)cc1` (stereo not drawn) reads 43.3 µL/min/mg.

These data come from ChEMBL document CHEMBL1177766, “2-Substituted N-aryl piperazines as novel triple reuptake inhibitors for the treatment of depression” (Bioorg Med Chem Lett, 2010).
